# Bioassay records from PubChem.
# A selection: hits, their analogues and other compounds. The true share with any hit is near 2.4%.
# Cneo AK release: Cryptococcus neoformans cell lysis inducers, primary screen, AK release luminescence, single concentration. lysis activity, % at 15 µM. AID 651654, 2012. C. neoformans lysis, adenylate kinase release luminescence, 4 h; normalised: neutral wells 0, clomiphene wells 100. 0.2% of 360,000 active;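 active = mean lysis activity across replicates of at least 80%, whatever share of replicates individually reach that level; inactive = mean lysis activity below 80%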
#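 Test system: log-phase Cryptococcus neoformans yeast cells. Input: 5 × 10^6 yeast cells/mL. Medium: fresh YPD growth medium. Doses: single dose. Incubation: static 4 h at 37 °C with compound, 1 h detection. Measured by: luminescent adenylate kinase detection reagent. Read-out: signal increase indicating cell lysis. Benchmarks: Clomiphene.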
# miR-122 sensor: miR-122 Renilla sensor signal increase in Huh7, primary screen, miR-122 inhibitor project, cell-based, single point, plate reader | Huh7 miR-122 Renilla luciferase sensor, 48 h; neutral wells = 0, positive control = 100 | activation (reporter increase), % at 12.5 µM | 0.3% of 340,000 active | AID 602342, 2012;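 active = mean replicate activation score at least 90 and every replicate individually at or above 90; inconclusive = only one of the two criteria met; inactive = neither criterion met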;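 note: higher luciferase means less miR-122 activity so hits act as miR-122 inhibitors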
# INS-1E GSIS act: GLuc luminescence reporter in INS-1E cells, primary screen for activators of glucose-dependent secretion of insulin; INS-1E GLuc reporter insulin secretion, 2-3 h; AID 743287, 2014; activation, % at 16.6 µM; 0.61% of 370,000 active;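 active = lowest replicate activation of at least 40%, so every replicate reaches that level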;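 note: 0% = median of neutral control wells and 100% = median of IBMX positive control wells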
# Rtt109 HAT inh: inhibitors of C. albicans Rtt109/Vps75 HAT, primary screen, biochemical, ThioGlo CoA-SH fluorescence, plate reader; Histone acetyltransferase RTT109 (Candida albicans (strain SC5314 / ATCC MYA-2876)), …; purified Rtt109/Vps75, 4 h; inhibition, % at 34.9 µM; 0.16% of 330,000 active;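 active = inhibition of at least 50% in every replicate; inconclusive = best replicate reaches 50% inhibition but some replicates fall short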
# Target sequence (Q5AAJ8 whole entry, looked up): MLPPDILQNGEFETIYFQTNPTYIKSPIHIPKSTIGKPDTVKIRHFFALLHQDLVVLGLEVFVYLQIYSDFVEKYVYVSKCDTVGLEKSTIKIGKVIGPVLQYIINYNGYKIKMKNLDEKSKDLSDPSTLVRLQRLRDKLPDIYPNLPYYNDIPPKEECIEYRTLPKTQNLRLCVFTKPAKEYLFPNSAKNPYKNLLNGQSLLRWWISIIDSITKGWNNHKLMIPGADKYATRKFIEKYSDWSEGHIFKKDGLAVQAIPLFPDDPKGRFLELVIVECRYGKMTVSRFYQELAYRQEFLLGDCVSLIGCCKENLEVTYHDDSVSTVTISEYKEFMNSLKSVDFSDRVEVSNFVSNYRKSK
# Env fusion inh: inhibitors of HIV-1 Env-driven cell-cell fusion, primary screen, HeLa-JRFL effector, CEM21 target cells, luciferase | inhibition, % at 12.3 µM | 1.1% of 360,000 active | AID 651610, 2012;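 active = mean replicate inhibition score of at least 50 and every replicate individually at or above 50; inconclusive = only one of the two criteria met; inactive = mean below 50 and not all replicates reaching 50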;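 note: 0% = plate neutral controls and 100% = maraviroc near 300 nM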
# dFosB act-1: activators of delta FosB homodimer, primary screen, biochemical, fluorescence polarization, TAMRA-CDK5 oligo, single point | purified delta FosB; percent of positive-control signal above neutral wells | 0.99% of 340,000 active | activation, % at 25 µM | Protein FosB (Mus musculus), P13346;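 active = mean activation above about 17%, with every replicate also reaching it, limit read from the data, passing the limit was not always enough; inconclusive = only one of the two conditions met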
# Target sequence (P13346 whole entry, looked up): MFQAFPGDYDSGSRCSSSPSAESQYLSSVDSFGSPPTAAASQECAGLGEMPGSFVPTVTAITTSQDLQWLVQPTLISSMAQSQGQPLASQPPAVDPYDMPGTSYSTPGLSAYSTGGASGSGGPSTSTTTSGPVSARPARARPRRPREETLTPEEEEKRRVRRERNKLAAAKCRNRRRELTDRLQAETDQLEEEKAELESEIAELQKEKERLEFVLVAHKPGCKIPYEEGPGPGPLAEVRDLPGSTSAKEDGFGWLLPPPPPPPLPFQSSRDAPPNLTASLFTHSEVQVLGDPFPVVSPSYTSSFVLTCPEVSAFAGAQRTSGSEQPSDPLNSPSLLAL
# dFosB act-2: activators of mouse delta FosB DNA binding, confirmation, biochemical, fluorescence polarization, TAMRA-CDK5 oligo, cherry-picked samples. shares compounds with dFosB act-1. purified delta FosB; normalised: neutral wells 0, positive control 100. activation, % at 24.9 µM. 2,400 tested, under 10 active;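 active = highest replicate activation at or above 34% and every replicate reaching that threshold; inconclusive = meets only one of the two criteria; inactive = meets neither criterion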;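 note: higher polarization means more probe DNA bound by delta FosB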
# Numbers without * were called inactive; ? = inconclusive; nt = no result shown; [ ] = another dose, or the depositor's remark.
SMILES,Cneo AK release,miR-122 sensor,INS-1E GSIS act,Rtt109 HAT inh,Env fusion inh,dFosB act-1,dFosB act-2
CCc1ccc2nc(N(CCCN(C)C)C(=O)c3ccc(S(=O)(=O)N4CCc5ccccc5C4)cc3)sc2c1,-1.7,-13.8,-37.9,9.5,22.8,46.8*,-4.1
CN(C)CC(=O)N[C@H]1C=C[C@H](CC(=O)O)O[C@@H]1CO,nt,nt,-4.3,nt,nt,nt,nt
Cc1c(Cl)cccc1NC(=O)CNC(=O)C1CCN(C(=O)Nc2ccccc2)CC1,-1.0,nt,2.7,6.4,nt,24.4*,2.0
O=C(COc1ccc2ccccc2c1)NC1=NCCS1,1.7,2.7,nt,-6.0,-149.9,53.5*,6.9
O=C(Cn1cc(C(F)(F)F)cc(Cl)c1=O)NCc1ccc(Cl)cc1Cl,-2.1,-8.3,8.7,-2.3,-2.5,46.2*,2.4
CCC(=O)Nc1ccc2c(c1)C(=O)N(C)[C@@H]1CC[C@@H](CC(=O)NCCc3ccncc3)O[C@@H]1CO2,nt,3.6[16.7 µM],9.6,nt,-20.5[16.7 µM],nt,nt
O=C(Nc1cnc2ccccn2c1=O)c1ccc(Cl)cc1Cl,-9.3,0.4,8.8,-2.9,17.0,19.1*,4.6
COc1ccc(COC(=O)c2ccc(S(=O)(=O)N3CCC(C)CC3)cc2)cc1,0.1,-1.7,11.6,-4.6,nt,19.0*,-0.1
O=C(N/N=C/c1ccccc1)C(O)c1ccccc1 (configuration not stated),-1.6,10.8,25.2,30.1,-3.1,0.9,nt
CO[C@@H]1CN(C)C(=O)c2ccc(NC(=O)C3CC3)cc2OC[C@@H](C)N(C(=O)c2ccccc2F)C[C@@H]1C,nt,nt,-0.4,nt,nt,nt,nt
CCN(CC)CCNC(=O)c1ccc(NC(=O)/C=C/c2cc(OC)c(OC)c(OC)c2)cc1,-0.7,5.8,0.8,nt,?,52.4*,-1.2
COc1ccc(N2CCN(C(=O)Cc3cccs3)CC2)cc1,-0.7,-3.5,-4.1,-5.4,nt,-3.4,nt
COc1cc2ccccc2cc1C(=O)N(CCN(C)C)c1nc2ccc(C)cc2s1,1.4,-13.1,-62.9,27.3,12.8,40.3*,2.0
COc1ccc(-c2cc3c(=O)n(CC(=O)Nc4ccc(C(C)=O)cc4)ncn3n2)cc1,0.3,-4.2,3.6,2.3,-7.9,74.2*,-2.4
CC(=O)c1sc(NC(=O)C2CCCN2S(=O)(=O)c2ccccc2F)nc1C (configuration not stated),-1.2,-3.9,0.2,6.4,-3.6,20.8*,0.0
CCCCCCCC(=O)Nc1ccc(C(=O)N/N=C/c2cccc([N+](=O)[O-])c2)cc1,6.3,-0.7,nt,-1.3,-126.2,19.8*,7.8
O=C(Nc1cc(F)ccc1F)N[C@H]1CC[C@@H](CCn2cc(C3CCCC3)nn2)O[C@H]1CO,nt,nt,-18.0,nt,nt,nt,nt
COc1ccc(C(=O)Nc2ccccc2C(=O)NC(Cc2ccc(O)cc2)C(=O)NNC(=O)c2ccc(C)cc2)cc1 (configuration not stated),0.3,-2.0,-2.6,-3.1,nt,100.2*,2.2
C=CCn1c(-c2csc(-c3ccc(Cl)cc3)n2)n[nH]c1=S,nt,-3.3,nt,-3.2,nt,-10.2,nt
Cc1cc(Br)ccc1OCCCCNC(C)(C)C,0.8,-0.2,nt,8.5,nt,-2.8,nt
Cc1ccc([N+](=O)[O-])cc1-c1ccc(/C=C(\C#N)c2[nH]nc(N)c2C#N)o1,-0.9,-6.0,nt,-5.3,-34.0,29.2*,5.4
C[C@H]1CN([C@@H](C)CO)C(=O)c2cc(NS(=O)(=O)c3ccc(F)cc3)ccc2O[C@@H]1CN(C)S(=O)(=O)c1ccc(F)cc1,0.4,0.4[16.7 µM],6.4,nt,-96.2[16.7 µM],nt,nt
O=C1N[C@H](c2ccccc2)COCc2cnnn2CC[C@H]1Cc1ccc(-c2ccccc2)cc1,nt,nt,-1.4,nt,nt,nt,nt
Clc1cccc(CNc2nc(-c3cccnc3)nc3ccccc23)c1,4.3,4.4,2.4,4.3,17.1,54.8*,1.6
CCCN1[C@H](C(=O)N2CCCCC2)[C@@H](CO)[C@@H]2Cn3c(cccc3=O)[C@@H]21,-0.4,-1.7[16.7 µM],16.6,nt,nt,nt,nt
SMILES,Cneo AK release,miR-122 sensor,INS-1E GSIS act,Rtt109 HAT inh,Env fusion inh,dFosB act-1,dFosB act-2
CN(C)c1ccc2c(c1)[C@@H]1C[C@H](CC(=O)NCc3cccc(F)c3)O[C@H](CO)[C@@H]1O2,-0.6,0.7[16.7 µM],6.7,nt,15.7[16.7 µM],nt,nt
C/C(=N\NC(=O)c1c(Cl)c(C)nn1C)c1ccc(NC(=O)COc2ccc(Cl)cc2C)cc1,-3.6,-3.7,nt,1.8,nt,33.3*,2.1
CCN1C(=O)[C@H]2[C@@H](c3ccc(C(F)(F)F)cc3)N[C@]3(CCCN(Cc4ccc(F)cc4)C3=O)[C@H]2C1=O,-0.7,2.9,-1.4,nt,-61.7,nt,nt
O=C(/C=C/c1ccc2c(c1)OCO2)Nc1nc2ccc(F)cc2s1,nt,-2.5,0.8,-5.1,-32.9,30.3*,3.5
C[C@@H]1CN(C)C(=O)c2cc(NS(C)(=O)=O)ccc2O[C@@H]1CN(C)S(C)(=O)=O,nt,nt,1.1,nt,nt,nt,nt
CCOC(=O)c1ccc(-n2cccc2/C=C2\NC(=O)NC2=O)cc1,-1.4,11.5,-22.8,-1.8,-19.0,30.1*,6.6
COc1ccc([N+](=O)[O-])cc1NC(=O)COC(=O)c1ccc(O)cc1,2.5,-1.5,2.3,-0.8,17.6,52.7*,6.0
COc1ccc(/C=C/C(=O)NC(=S)Nc2ccccn2)cc1,-6.4,-4.2,24.5,8.9,-16.0,17.0*,-0.3
COc1ccc2c3c([nH]c2c1)[C@@H](CO)N(C(=O)Nc1cccc(F)c1)CC31CCN(S(=O)(=O)c2cccc(C)c2)CC1,nt,nt,-8.4,nt,nt,nt,nt
O=C(COc1ccccc1[N+](=O)[O-])Nc1ccc(NC(=O)c2cc3ccccc3o2)cc1,-1.2,nt,21.3,1.0,-83.5,54.1*,2.9
CCCCCc1cc(=O)oc2c(C(CCN3CCCCC3)c3ccc4c(c3)OCO4)c(OC)cc(OC)c12 (configuration not stated),13.3,35.5,94.7,23.5,-8.3,?,nt
C#CCn1c(=NC(=O)c2sc3ccccc3c2Cl)sc2cc(S(N)(=O)=O)ccc21,3.3,0.7,5.4,0.6,10.5,77.4*,-1.1
Cc1nn(Cc2ccc(Cl)cc2)c(C)c1NC(=O)c1cc(C(C)C)on1,-0.7,nt,-7.5,-3.0,27.8,-11.1,nt
CCOC(=O)N1CCN(C(=O)c2cccn3c(=O)c4c5c(sc4nc23)CCCC5)CC1,nt,nt,-1.4,nt,-4.9,-8.5,nt
Cc1ccc(C)c(S(=O)(=O)Nc2ccc3[nH]c(=O)[nH]c3c2)c1,0.9,nt,-13.2,0.1,9.9,0.8,nt
